{"source": "paper PMC7380323", "about": "(ACS chemical neuroscience, 2020)", "key": {"[1]": {"tested_on": "immortalized human microglia cells", "assay": "Automated patch clamp, GABA current response in immortalized human microglia", "type": "cell-based"}, "[2]": {"tested_on": "Mouse microglia", "type": "cell-based"}, "[3]": {"tested_on": "HMC3 human microglia cells", "type": "cell-based", "settings": "−80 mV"}, "[4]": {"tested_on": "immortalized mouse microglia cells", "assay": "Automated patch clamp, GABA current response in immortalized mouse microglia", "type": "cell-based"}, "[5]": {"tested_on": "Mouse microglia", "assay": "Cell viability", "type": "cell-based", "settings": "for Cell viability (%) Mouse microglia 50 μM: CellTiter-Glo"}, "[6]": {"tested_on": "RAW macrophages", "assay": "Cell viability", "type": "cell-based, mouse", "settings": "CellTiter-Glo"}, "[7]": {"tested_on": "RAW macrophages", "assay": "Inhibition of NO production", "type": "cell-based, mouse", "settings": "24 h, IFNγ/LPS activated, 1 μM GABA", "how_it_was_run": "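RAW264.7 murine macrophages were grown in DMEM/high glucose with 10% heat-inactivated FBS, penicillin/streptomycin and Normocin at 37°C and 5% CO2, and passaged by scraping. […] After about 24 h at 37°C, nitrite in the supernatant was measured by Griess assay (absorbance 530 nm).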"}, "[8]": {"tested_on": "κ-opioid receptor", "settings": "cited from earlier work"}, "[9]": {"tested_on": "Swiss Webster mice", "assay": "Rotarod test", "type": "in vivo, mouse", "settings": "5 mg/kg"}, "[10]": {"tested_on": "Swiss Webster mice", "assay": "Formalin test", "type": "in vivo, mouse", "settings": "30 mg/kg orally", "how_it_was_run": "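Test compounds given orally four days before 2% formalin was injected into the right hind paw of Swiss Webster mice.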"}}, "note": "Read-outs that look alike come from different tables or passages of the source.", "data": [{"compound": "NCCCC(=O)O", "note": "[GABA, γ-aminobutyric acid]", "values": [{"measurement": "maximum current response for 1 mM GABA", "setting": "[1]", "result": 1245, "unit": "pA"}, {"measurement": "secreted NO levels of activated microglia", "setting": "[2]; 1 μM, Griess assay after 14 h", "result": "no effect"}, {"measurement": "maximum negative current response for 1 mM GABA", "setting": "[3]", "result": 746, "unit": "pA"}, {"measurement": "maximum current response for 1 mM GABA", "setting": "[4]", "result": 1514, "unit": "pA"}]}, {"compound": "C#Cc1ccc2c(c1)C(c1ccccn1)=NCc1c(-c3cnco3)ncn1-2", "note": "[KRM-II-81]", "values": [{"measurement": "Inhibition of NO production (%) Mouse microglia 50 μM", "setting": "[2]", "result": "0 ± 1", "unit": "%"}, {"measurement": "Cell viability (%) Mouse microglia 50 μM", "setting": "[5]", "result": "100 ± 5", "unit": "%"}]}, {"compound": "C#Cc1ccc2c(c1)C(c1ccccc1F)=N[C@H](C)c1c(C(=O)NC)ncn1-2", "note": "[MP-III-022]", "values": [{"measurement": "Inhibition of NO production (%) Mouse microglia 10 μM", "setting": "[2]", "result": "36 ± 6", "unit": "%"}, {"measurement": "Inhibition of NO production (%) Mouse microglia 50 μM", "setting": "[2]", "result": "60 ± 12", "unit": "%"}, {"measurement": "Cell viability (%) RAW macrophages 50 μM", "setting": "[6]", "result": "100 ± 11", "unit": "%"}, {"measurement": "Inhibition of NO production (%) RAW macrophages 10 μM", "setting": "[7]; 10 μM", "result": "9 ± 5", "unit": "%"}, {"measurement": "Inhibition of NO production (%) RAW macrophages 50 μM", "setting": "[7]; 50 μM", "result": "51 ± 7", "unit": "%"}, {"measurement": "Cell viability (%) Mouse microglia 50 μM", "setting": "[5]", "result": "86 ± 2", "unit": "%"}]}, {"compound": "CN1CCc2cc3c(cc2[C@H]1[C@@H]1OC(=O)c2c1ccc1c2OCO1)OCO3", "note": "[bicuculline]", "values": [{"measurement": "reversal of the NO effect of 50 μM MP-IV-010 by antagonist", "setting": "[2]; antagonist 100 μM, with GABA, 14 h", "result": "did not reverse"}]}, {"compound": "CNC1=Nc2ccc(Cl)cc2C(c2ccccc2)=[N+]([O-])C1", "note": "[chlordiazepoxide]", "values": [{"measurement": "affinity for the κ-opioid receptor (in words)", "setting": "[8]", "result": "micromolar affinities"}]}, {"compound": "C[C@@H]1C[C@H]2[C@@H]3CCC4=CC(=O)C=C[C@]4(C)[C@@]3(F)[C@@H](O)C[C@]2(C)[C@@]1(O)C(=O)CO", "note": "[dexamethasone]", "values": [{"measurement": "NO production of activated microglia", "setting": "[2]; 100 nM, Griess assay after 14 h", "result": "reduced NO production"}, {"measurement": "cytotoxicity / cell viability in the antagonist experiments (CellTiter-Glo)", "setting": "[5]; activated mouse microglia, concentrations as in the NO experiments", "result": "without cell toxicity"}]}, {"compound": "CN1C(=O)CN=C(c2ccccc2)c2cc(Cl)ccc21", "note": "[diazepam]", "values": [{"measurement": "sedation on the rotarod", "setting": "[9]", "result": "sedating"}, {"measurement": "affinity for the κ-opioid receptor (in words)", "setting": "[8]", "result": "micromolar affinities"}]}, {"compound": "CCOC(=O)c1ncn2c1CN(C)C(=O)c1cc(F)ccc1-2", "note": "[flumazenil]", "values": [{"measurement": "reversal of the NO effect of 50 μM MP-IV-010 by antagonist", "setting": "[2]", "result": "did not reverse"}]}, {"compound": "CC(C(=O)O)c1cccc(C(=O)c2ccccc2)c1", "note": "(stereo not drawn) [ketoprofen]", "values": [{"measurement": "antinociceptive effect in the formalin test compared with GL-IV-03 10 mg/kg", "setting": "[10]", "result": "similar"}]}, {"compound": "Cc1ncc2n1-c1ccc(Cl)cc1C(c1ccccc1F)=NC2", "note": "[midazolam]", "values": [{"measurement": "affinity for the κ-opioid receptor (in words)", "setting": "[8]", "result": "micromolar affinities"}]}, {"compound": "Oc1ccc2c3c1O[C@H]1c4[nH]c5c(c4C[C@@]4(O)[C@@H](C2)N(CC2CC2)CC[C@]314)C[C@@]1(O)[C@H]2Cc3ccc(O)c4c3[C@@]1(CCN2CC1CC1)[C@H]5O4", "note": "[norbinaltorphimine]", "values": [{"measurement": "reversal of the NO effect of 50 μM MP-IV-010 by antagonist", "setting": "[2]; antagonist 30 μM, 14 h", "result": "reversed"}]}, {"compound": "SM-21", "values": [{"measurement": "reversal of the NO effect of 50 μM MP-IV-010 by antagonist", "setting": "[2]; antagonist 30 μM, 14 h", "result": "no reversal"}]}, {"compound": "picrotoxin", "values": [{"measurement": "reversal of the NO effect of 50 μM MP-IV-010 by antagonist", "setting": "[2]; antagonist 50 μM, with GABA, 14 h", "result": "did not reverse"}]}]}
